Tests used:
[1] = folding enthalpy; higher = less favourable; fluorescence melt of hairpins on a sequencing array, two-state fit; details: sodium 0.088 M
Summary of the method: (§1)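 Folding enthalpy and melting temperature were estimated with bootstrapped two-state fits and combined across four replicates by inverse-variance weighting, with fitted temperatures raised by 9.35 °C to match UV melts. The data were Cy3 fluorescence of library hairpins, with annealed Cy3 and quencher oligos, on a sequenced MiSeq flow cell in 50 mM Na-HEPES pH 8.0, 25 mM NaCl, imaged in 2.5 °C steps up to 60 °C and normalised to pre-quench Cy3 and control constructs.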

[2] = melting temperature; fluorescence melt of hairpins on a sequencing array, two-state fit, raised by 9.35 °C to match UV melts; details: sodium 0.088 M
Summary of the method: as §1

GCGGCGCGAAAGCCCGGC ((.(.((....)).).))
folding enthalpy [1]: -14.6 kcal/mol
Tm [2]: 59.8 °C

GCGGCGCGAAAGCGAAGC ((..(((....)))..))
folding enthalpy [1]: -29 kcal/mol
Tm [2]: 68.1 °C

GCGGCGCGAAAGCGAGGC ((..(((....)))..))
folding enthalpy [1]: -24.8 kcal/mol
Tm [2]: 63.9 °C

GCGGCGCGAAAGCGATGC ((..(((....)))..))
folding enthalpy [1]: -38.6 kcal/mol
Tm [2]: 69.1 °C

GCGGCGCGAAAGCGTTGC ((..(((....)))..))
folding enthalpy [1]: -21.2 kcal/mol
Tm [2]: 66.5 °C

GCGGCGCGAAAGCTCGGC ((.(.((....)).).))
folding enthalpy [1]: -17.4 kcal/mol
Tm [2]: 44.4 °C

GCGGCGGCCCGC ((((....))))
folding enthalpy [1]: -13.8 kcal/mol
Tm [2]: 58.5 °C

GCGGCTCCGAAAGGACGC (((..(((....))))))
folding enthalpy [1]: -41.2 kcal/mol
Tm [2]: 54.7 °C

GCGGCTTTCCGC ((((....))))
folding enthalpy [1]: -25 kcal/mol
Tm [2]: 56.6 °C

GCGGGACGCCGC ((((....))))
folding enthalpy [1]: -13.9 kcal/mol
Tm [2]: 66.2 °C

GCGGGACTCCGC ((((....))))
folding enthalpy [1]: -27.3 kcal/mol
Tm [2]: 67.7 °C

GCGGGAGGAAACTCCCAC (.(((((....))))).)
folding enthalpy [1]: -13.7 kcal/mol
Tm [2]: 48.7 °C

GCGGGAGGAAACTCTCGC (((.(((....))).)))
folding enthalpy [1]: -37.2 kcal/mol
Tm [2]: 57.5 °C

GCGGGAGGCCGC ((((....))))
folding enthalpy [1]: -18.4 kcal/mol
Tm [2]: 57.8 °C

GCGGGATCCCGC ((((....))))
folding enthalpy [1]: -41.9 kcal/mol
Tm [2]: 59.3 °C

GCGGGCAGCCGC ((((....))))
folding enthalpy [1]: -16.4 kcal/mol
Tm [2]: 63.5 °C

GCGGGCATCCGC ((((....))))
folding enthalpy [1]: -24.5 kcal/mol
Tm [2]: 67 °C

GCGGGCGAAAGCCTCGC ((((((....))).)))
folding enthalpy [1]: -21.9 kcal/mol
Tm [2]: 66.3 °C

GCGGGCGGAAACACCCGC (((((.(....).)))))
folding enthalpy [1]: -44.2 kcal/mol
Tm [2]: 60.5 °C

GCGGGCGGAAACGCCCAC (.(((((....))))).)
folding enthalpy [1]: -8.92 kcal/mol
Tm [2]: 57.2 °C

GCGGGCTTCCGC ((((....))))
folding enthalpy [1]: -21.2 kcal/mol
Tm [2]: 61 °C

GCGGGGACCCGC ((((....))))
folding enthalpy [1]: -26.3 kcal/mol
Tm [2]: 68.3 °C

GCGGGGCGAAAGCCTAGC ((..(((....)))..))
folding enthalpy [1]: -19.2 kcal/mol
Tm [2]: 64.2 °C

GCGGGGCGAAAGCGGCGC (((..((....))..)))
folding enthalpy [1]: -34.7 kcal/mol
Tm [2]: 66.8 °C

GCGGGGCGAAAGCTCAGC ((.(.((....)).).))
folding enthalpy [1]: -23.7 kcal/mol
Tm [2]: 60.1 °C

GCGGGGCGAAAGCTCGGC ((.(.((....)).).))
folding enthalpy [1]: -16.4 kcal/mol
Tm [2]: 56.3 °C

GCGGGGCGAAAGCTGCGC (((..((....))..)))
folding enthalpy [1]: -27.2 kcal/mol
Tm [2]: 65.6 °C

GCGGGGTCGAAAGACCGC (((..(((....))))))
folding enthalpy [1]: -12.8 kcal/mol
Tm [2]: 57.7 °C

GCGGGTGCCCGC ((((....))))
folding enthalpy [1]: -30.3 kcal/mol
Tm [2]: 57.4 °C

GCGGGTGGAAACGCTCGC (((.(.(....).).)))
folding enthalpy [1]: -24.6 kcal/mol
Tm [2]: 52.1 °C

GCGGGTGTCCGC ((((....))))
folding enthalpy [1]: -22.8 kcal/mol
Tm [2]: 58.2 °C

GCGGGTTCGAAAGAACGC (((..(((....))))))
folding enthalpy [1]: -12.3 kcal/mol
Tm [2]: 45.5 °C

GCGGTAACCGC ((((...))))
folding enthalpy [1]: -27.8 kcal/mol
Tm [2]: 57.5 °C

GCGGTAAGCCGC ((((....))))
folding enthalpy [1]: -23.3 kcal/mol
Tm [2]: 57.7 °C

GCGGTACGAAAGTATCGC (((.(((....))).)))
folding enthalpy [1]: -56.1 kcal/mol
Tm [2]: 64.7 °C

GCGGTCACCGC ((((...))))
folding enthalpy [1]: -23.8 kcal/mol
Tm [2]: 63 °C

GCGGTCGAAAGACCACGC ((((((....)))..)))
folding enthalpy [1]: -17 kcal/mol
Tm [2]: 57 °C

GCGGTCGAAAGACCTCGC ((((((....)))..)))
folding enthalpy [1]: -14.8 kcal/mol
Tm [2]: 50.2 °C

GCGGTCGGAAACGACTGC ((.((((....)))).))
folding enthalpy [1]: -41.5 kcal/mol
Tm [2]: 64.2 °C

GCGGTCGGAAACGGTCGC (((..((....))..)))
folding enthalpy [1]: -25.1 kcal/mol
Tm [2]: 52.2 °C

GCGGTGATCCGC ((((....))))
folding enthalpy [1]: -28.1 kcal/mol
Tm [2]: 54.8 °C

GCGGTGCGAAAGCATGGC ((..(((....)))..))
folding enthalpy [1]: -21.8 kcal/mol
Tm [2]: 56.1 °C

GCGGTGCGAAAGCATTGC ((..(((....)))..))
folding enthalpy [1]: -22.4 kcal/mol
Tm [2]: 59.2 °C

GCGGTGGGAAACTACCGC (((((.(....).)))))
folding enthalpy [1]: -37.5 kcal/mol
Tm [2]: 60.5 °C

GCGGTTAACCGC ((((....))))
folding enthalpy [1]: -28.7 kcal/mol
Tm [2]: 66.7 °C

GCGGTTACCCGC ((((....))))
folding enthalpy [1]: -28.4 kcal/mol
Tm [2]: 56.7 °C

GCGGTTGGAAACAATCGC (((.(((....))).)))
folding enthalpy [1]: -40.8 kcal/mol
Tm [2]: 56.1 °C

GCGGTTGGCCGC ((((....))))
folding enthalpy [1]: -25.3 kcal/mol
Tm [2]: 64.8 °C

GCGGTTTCCCGC ((((....))))
folding enthalpy [1]: -25 kcal/mol
Tm [2]: 56.2 °C
